# Reference: ChEMBL document CHEMBL4431385, “Substituted tetracyclic indole core derivatives of HCV NS5A inhibitor MK-8742” (Bioorg Med Chem Lett, 2016)
# Positions count from the first letter of the chain named.
# Legend:
# [1] = Half life in Sprague-Dawley rat at 10 mg/kg, po or 2 mg/kg, iv; format: ADME, organism-based; settings: in vivo
# Method in brief: (§1)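 Male Sprague–Dawley rats got an IV dose of 2 mg/kg in 60% PEG200 and a PO dose of 10 mpk in 10% TWEEN. Reported values are PO AUC (µM h), PO Cmax (µM), T1/2 (h), clearance (ml/min/kg) and oral bioavailability F (%).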
# [2] = target: T1, Nonstructural protein 5A (Hepatitis C virus) (UniProt Q5L478); experiment: Inhibition of HCV GT1a NS5A assessed as suppression of replicon RNA level by real-time PCR analysis; settings: Hepatitis C virus subtype 1a
# T1 sequence (whole entry): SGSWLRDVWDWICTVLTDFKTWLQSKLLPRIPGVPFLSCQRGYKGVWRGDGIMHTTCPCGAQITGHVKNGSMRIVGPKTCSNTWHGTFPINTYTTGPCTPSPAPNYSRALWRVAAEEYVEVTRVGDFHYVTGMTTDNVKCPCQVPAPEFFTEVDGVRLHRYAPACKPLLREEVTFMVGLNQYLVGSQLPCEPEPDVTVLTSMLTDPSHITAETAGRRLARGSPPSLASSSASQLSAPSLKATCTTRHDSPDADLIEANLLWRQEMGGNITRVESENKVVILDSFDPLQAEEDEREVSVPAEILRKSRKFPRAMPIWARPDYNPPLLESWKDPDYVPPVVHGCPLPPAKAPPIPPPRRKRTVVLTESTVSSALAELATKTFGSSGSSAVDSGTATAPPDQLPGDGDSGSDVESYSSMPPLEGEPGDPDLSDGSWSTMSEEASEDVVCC
# [3] = target: T1, Nonstructural protein 5A (Hepatitis C virus); experiment: Inhibition of HCV GT2b NS5A assessed as suppression of replicon RNA level by real-time PCR analysis; settings: Hepatitis C virus subtype 2b
# Method in brief: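 GT2b replicon, which carries the naturally occurring NS5A 31M resistance-associated variant; potency given as EC90 in nM.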
# [4] = target: T1, Nonstructural protein 5A (Hepatitis C virus); experiment: Inhibition of HCV GT3a NS5A assessed as suppression of replicon RNA level by real-time PCR analysis; settings: Hepatitis C virus subtype 3a
# [5] = AUC in Sprague-Dawley rat at 10 mg/kg, po; format: ADME, organism-based; settings: in vivo; method in brief: as §1
# [6] = Clearance in Sprague-Dawley rat at 10 mg/kg, po or 2 mg/kg, iv; format: ADME, organism-based; settings: in vivo; method in brief: as §1
# [7] = test system: Nonstructural protein 5A (Hepatitis C virus), Q5L478 [UNDEFINED MUTATION]; experiment: Inhibition of HCV GT1a NS5A L31V mutant assessed as suppression of replicon RNA level by real-time PCR analysis; settings: Hepatitis C virus subtype 1a
# [8] = test system: T2, Nonstructural protein 5A (Hepatitis C virus), Q5L478 [Y93H]; experiment: Inhibition of HCV GT1a NS5A Y93H mutant assessed as suppression of replicon RNA level by real-time PCR analysis; settings: Hepatitis C virus subtype 1a
# T2 sequence (whole entry): T1 sequence (whole entry) with Y93H
# [9] = Oral bioavailability in Sprague-Dawley rat at 10 mg/kg; format: ADME, organism-based; settings: in vivo; method in brief: as §1
# [10] = Cmax in Sprague-Dawley rat at 10 mg/kg, po; format: ADME, organism-based; parameters: dose 10 mg/kg, route oral; settings: in vivo; method in brief: as §1
# [11] = target: T1, Nonstructural protein 5A (Hepatitis C virus); experiment: Inhibition of HCV GT1b NS5A assessed as suppression of replicon RNA level by real-time PCR analysis; settings: Hepatitis C virus subtype 1b
# [12] = test system: Hepatitis C virus subtype 1a; experiment: Selectivity ratio of EC90 for HCV GT1a NS5A Y93H mutant to EC90 for HCV GT1a NS5A
# [13] = target: T1, Nonstructural protein 5A (Hepatitis C virus); experiment: Inhibition of HCV GT4a NS5A assessed as suppression of replicon RNA level by real-time PCR analysis; settings: Hepatitis C virus subtype 4a
# [14] = target: T1, Nonstructural protein 5A (Hepatitis C virus); experiment: Inhibition of HCV GT2a NS5A assessed as suppression of replicon RNA level by real-time PCR analysis; settings: Hepatitis C virus subtype 2a
# [15] = Selectivity ratio of EC90 for HCV GT2b NS5A to EC90 for HCV GT1a NS5A
# [16] = test system: Hepatitis C virus subtype 1a; experiment: Selectivity ratio of EC90 for HCV GT1a NS5A L31V mutant to EC90 for HCV GT1a NS5A
# [17] = Half life in Sprague-Dawley rat at 5 mg/kg, po or 2 mg/kg, iv; format: ADME, organism-based; settings: in vivo
# Method in brief: (§2)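 Male Sprague–Dawley rats got IV dosing at 2 mg/kg in 60% PEG200 and PO dosing at 5 mpk in either 0.5% MC or 10% TWEEN, depending on compound. The readouts are PO AUC (µM h), PO Cmax (µM), T1/2 (h), Cl (ml/min/kg) and F (%).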
# [18] = Clearance in Sprague-Dawley rat at 5 mg/kg, po or 2 mg/kg, iv; format: ADME, organism-based; settings: in vivo; method in brief: as §2
# [19] = AUC in Sprague-Dawley rat at 5 mg/kg, po; format: ADME, organism-based; settings: in vivo; method in brief: as §2
# [20] = Oral bioavailability in Sprague-Dawley rat at 5 mg/kg; format: ADME, organism-based; settings: in vivo; method in brief: as §2
# [21] = Cmax in Sprague-Dawley rat at 5 mg/kg, po; format: ADME, organism-based; parameters: dose 5 mg/kg, route oral; settings: in vivo; method in brief: as §2
Compound,half-life [1] [h],EC90 [2] [nM],EC90 [3] [nM],EC90 [4] [nM],AUC [5] [µM·h],clearance [6] [mL/min/kg],EC90 [7] [nM],EC90 [8] [nM],bioavailability [9] [%],Cmax [10] [nM],EC90 [11] [nM],Selectivity ratio [12],EC90 [13] [nM],EC90 [14] [nM],half-life [17] [h],Cmax [21] [nM],also measured
COC(=O)N[C@H](C(=O)N1CCC[C@H]1c1ncc(-c2cc(F)c3c(c2)OC(c2cccc(OC)c2)n2c-3cc3cc(-c4cnc([C@@H]5CCCN5C(=O)[C@@H](NC(=O)OC)C(C)C)[nH]4)ccc32)[nH]1)C(C)C (stereo partly specified),5.9,0.01,6,0.07,2.1,10,0.2,6,12,240,,,,,,,
COC(=O)N[C@H](C(=O)N1C[C@H](F)C[C@H]1c1ncc(-c2cc(F)c3c(c2)OC(c2ccccc2)n2c-3cc3cc(-c4cnc([C@@H]5C[C@@H](F)CN5C(=O)[C@@H](NC(=O)OC)C(C)C)[nH]4)ccc32)[nH]1)C(C)C (mixture of isomers),,0.005,72,0.8,,,9,0.08,,,0.003,16,0.1,0.2,,,
COC(=O)N[C@H](C(=O)N1CCC[C@H]1c1ncc(-c2cc(F)c3c(c2)OC(c2cc(Cl)cc(OC)c2)n2c-3cc3cc(-c4cnc([C@@H]5CCCN5C(=O)[C@@H](NC(=O)OC)C(C)C)[nH]4)ccc32)[nH]1)C(C)C (stereo partly specified),5.2,0.01,0.7,0.1,0.75,8,0.1,3,3,100,,300,,,,,Selectivity ratio [15]: 70; Selectivity ratio [16]: 10
COC(=O)N[C@H](C(=O)N1CCC[C@H]1c1ncc(-c2ccc3c(c2)OCn2c-3c(C3CC3)c3cc(-c4cnc([C@@H]5CCCN5C(=O)[C@@H](NC(=O)OC)C(C)C)[nH]4)ccc32)[nH]1)C(C)C,,0.03,122,10,,,8,100,,,0.004,,0.3,0.005,,,
COC(=O)N[C@H](C(=O)N1CCC[C@H]1c1ncc(-c2cc(F)c3c(c2)O[C@@H](c2ccccc2)n2c-3cc3cc(-c4cnc([C@@H]5CCCN5C(=O)[C@@H](NC(=O)OC)C(C)C)[nH]4)ccc32)[nH]1)C(C)C,,0.005,18,0.4,,,0.4,34,,,0.003,,0.04,0.15,3.6,330,"clearance [18]: 11 mL/min/kg; AUC ([19]; Sprague-Dawley, read-out: AUC): 2.8 µM·h; bioavailability [20]: 33%"
COC(=O)N[C@H](C(=O)N1CCC[C@H]1c1ncc(-c2ccc3c(c2)OC(c2cccc(OC)c2)n2c-3cc3cc(-c4cnc([C@@H]5CCCN5C(=O)[C@@H](NC(=O)OC)C(C)C)[nH]4)ccc32)[nH]1)C(C)C (stereo partly specified),,0.005,2,0.1,,,0.2,8,,,,,,,4.3,100,AUC [19]: 0.51 µM·h
